# Assay results taken from the RNAGym collection of RNA variant scans (doi:10.1126/science.aae0568).
# Variants at the floor of the assay were thinned out.
# B1: tRNA (parent)
# chain: GUUCCGUUGGCGUAAUGGUAACGCGUCUCCCUCCUAAGGAGAAGACUGCGGGUUCGAGUCCCGUACGGAACG
# Variants of: B1
# Assay: yeast fitness relative to wild type (ratio to wild type); higher = fitter; tRNA-Arg(CCU), competitive growth, 37 C, YPD
# Outline: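 Start and end populations of a pooled competition were compared by 100-nucleotide paired-end sequencing of gene amplicons. The Saccharomyces cerevisiae strains carried tRNA-Arg(CCU) gene variants at the native genomic locus, synthesised with a 3% per-site mutation rate at 69 sites, and competed in YPD at 37°C for 24 hours in six parallel replicates. Darwinian fitness relative to wild type was based on the change in genotype frequencies. Genotypes required ≥ 100 starting reads, and estimates < 0.5 were set to 0.5.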
row,Variant,yeast fitness
1,GUUCCGUUGGCGUAAUCGUAACCCGUCUCCCUCCUAAGGAGAUGACUGAGGGUUCGAGUCCCGUACGGAACG [G17C G23C A43U C49A],0.613
2,GUUCCGUUGGCGUAAUCCUAAAGCGUCUCCCUCCUAAGGAGAAGACUGCGGGUUCGAGUCUCGUACGGAACG [G17C G18C C22A C61U],≤ 0.5
3,GUUCCGUUGGCGUAAUCGUAACCCGUCUCCCUCCUAAGGAGAAGACGGCGGGUUCGAGUCCCGUACGGAACG [G17C G23C U47G],≤ 0.5
4,GUUCCGUUGGCGUAAUCGUAACGCGUCUUCCUCCUAAGGAGAAGACUGCGGGUUCGAGUCCCGUACGGAUCG [G17C C29U A70U],≤ 0.5
5,GUUCCGUUGGCGUAAUCGUAACGCGUCUCCCUCCUAAGGAGAAGACUGCGGGUUAGAGUACCGUACGGAACG [G17C C55A C60A],0.716
6,GUUCCGUUGGCGUAAUCGUAACGCGUCUCACUCGUACGGAGAAGACUGCGGGCUCGAGUCCCCUACGGAACG [G17C C30A C34G A37C U53C G63C],≤ 0.5
7,GUUCCGUUGGCGUAAUCGUAACGCCUCUCCCUCCUAAGGAGAAGACUGCGGGUUCGAGUCUCGUACGGAACG [G17C G25C C61U],≤ 0.5
8,GUUCCGUUGGCGUAAUCGUAACGCGUCUCCCUCCUAAGGAGAAGACUGCGGGUUCGAGUUCCGUACGGAACG [G17C C60U],0.597
9,GUUCCGUUGGCGUAAUCGUAACGCGUCUCCCUCCUAAGGAGAAGACUGCGGGUUCGAGUGCCGUACGGAACG [G17C C60G],≤ 0.5
10,GUUCCGUUGGCGUAAUCCUAAAGCGUCUCCCUCCUAAGGAGAAGACUGCGGGUUCGAGUCCCGUACGGAACG [G17C G18C C22A],≤ 0.5
11,GUUCCGUUGGCGUAAUCGUAACGCGUCUCCCUCCUAAGGAGAAGACUGCGGGUUUGAGUCCCGUACACAACG [G17C C55U G67A G68C],≤ 0.5
12,GUUCCGUUGGCGUAAUCCUAACGCGUCUCCCUCCUAAGGAGAAGACUGCGGGUUCGAGUCCCGUACGGUACG [G17C G18C A69U],≤ 0.5
13,GUUCCGUUGGCGUAAUCGUAACGCGUCUCCGUCCUAAGGAGAAGACUGCGGGUUCGAGUCCCGUACGGAACG [G17C C31G],0.634
14,GUUCCGUUGGCGUAAUCGUAACGCGUCUCCCUCCUAACGAGAAGACUGCGGCUUCGAGUCCCGUACGGAACG [G17C G38C G52C],≤ 0.5
15,GUUCCGUUGGCGUAAUCGUAACGCGUCUCUCUCCUAAGGGGAAGACUGCGGGUUCGAGUCCCGUACGGAACG [G17C C30U A40G],0.686
16,GUUCCGUUGGCGUAAUCGUAACGCGUCUCCCUCCUAAGGAGAAGACUGCGGGUUCGAGUACCGUACAGAACG [G17C C60A G67A],≤ 0.5
17,GUUCCGUUGGCGUAAUCGUAACGCGUCUCCCUCCUAAGGAGAAGACUGCGGGUUCGAGUCCCGUAAGGAACG [G17C C66A],0.575
18,GUUCCGUUGGCGUAAUCGUAACGCGUCUACCUCCUAAGGAGAAGACUGCGGGUUCGAGUCCCGUACGGAACG [G17C C29A],0.544
19,GUUCCGUUGGCGUAAUCAUAACGCGUUUCCCUCCUAAGGAGAAGAUUGCGGGUUCGAAUCCCGUACGGAACG [G17C G18A C27U C46U G58A],≤ 0.5

row,Variant,yeast fitness
1,GUUCCGUUGGCGUAAUCGUAACGCGUCUUCCACCUAAGGAGAAGAUUGCGGGUUCGAGUACCGUAGGGAACG [G17C C29U U32A C46U C60A C66G],≤ 0.5
2,GUUCCGUUGGCGUAAUCGUAACCCGUCUCCCUGCUAAGGAGAAGACUGCAGGUUCGAGUCCCGUACGAAACG [G17C G23C C33G G50A G68A],≤ 0.5
3,GUUCCGUUGGCGUAAUCGUAACGCGUCUCCCUCUUAAGGAGAAGACUGCGGGUUCGAGUCUCGUACAGAACG [G17C C34U C61U G67A],≤ 0.5
4,GUUCCGUUGGCGUAAUCGUAACCCGUCUCCGUCCUAAGGAGAAGACUGCCGGUUCGAGUACCAUACGGAACG [G17C G23C C31G G50C C60A G63A],≤ 0.5
5,GUUCCGUUGGCGUAAUCCUAAAGCGUCCCCCUCCUAAGGAGAAGACUGCGGGUUCGAGUACCGUAUGGAACG [G17C G18C C22A U28C C60A C66U],0.677
6,GUUCCGUUGGCGUAAUCGUAACGCGUCUCCCUCCUAAGGAGAAGACUGCGGGUUUGAGUCCCGUACGGUACG [G17C C55U A69U],≤ 0.5
7,GUUCCGUUGGCGUAAUCGUAACGCGUCUCCCUCUUAAGGAGAAGACUGCGGGUUCGGGUCCCGUACGGAUCG [G17C C34U A57G A70U],0.558
8,GUUCCGUUGGCGUAAUCGUAACGCGUCUCCUUCCUAAGGAGCAGACUGCGGGGUCGAGUCCCGUACGGAACG [G17C C31U A42C U53G],≤ 0.5
9,GUUCCGUUGGCGUAAUCGUAACGCGUCUCGCUCCUAAGGAGAAGACUGCGGGUUCGAGUCCCGUACGGAACG [G17C C30G],0.581
10,GUUCCGUUGGCGUAAUCGUAACGCGUCUCCCUCCUAAGGAGAAGACUGUGGGUUCGAGUCCCGUACGGAACG [G17C C49U],0.768
11,GUUCCGUUGGCGUAAUCGUAACGCGUCUCCCUCCUAAGGAGAAGACUGAGGGUUCGAGUCCCGUACGGAACG [G17C C49A],0.571
12,GUUCCGUUGGCGUAAUCCUAACGCGUCUCCCUCCUAAGGAGAAGACUGCGAGUUCGAGUCCCGUACGGAACG [G17C G18C G51A],≤ 0.5
13,GUUCCGUUGGCGUAAUCGUAACGCGUCUCCCUCGUACGGAGAAGACUGCGGGUUCGAGUCCAGUACGGAACG [G17C C34G A37C C62A],0.561
14,GUUCCGUUGGCGUAAUCGUAACGCGUCUCCCUCCUAAGAAGAAGACUGCGGGUUCGAGUCCCGUACGGAACG [G17C G39A],0.665
15,GUUCCGUUGGCGUAAUCGUAACGCCUCUGCCUCCUUAGAAGAAGACUGCGGGUUCGAGUCCCGUACGGAACG [G17C G25C C29G A36U G39A],≤ 0.5
16,GUUCCGUUGGCGUAAUCGUAACGCGUCUCCCUCCUAAGGAGAAGAGUGCGGGUUCGUGUCCCAUACGGAACG [G17C C46G A57U G63A],≤ 0.5
17,GUUCCGUUGGCGUAAUCGUAACGCGUCUCCCUCCUAAAGAGAAGACUGCGGGUUCGAGUCCCGUACGGAACG [G17C G38A],0.599
18,GUUCCGUUGGCGUAAUCGUAACGCGUCUCCCUCCUAAGGAGAAGAUUGCCGGUUAGAGUCCCAUAUGGAACG [G17C C46U G50C C55A G63A C66U],≤ 0.5
19,GUUCCGUUGGCGUAAUCGUAACGCGUCUCCUUCCUAUGGAAAAGACUACGGGUUCGAGUCCCGUACGGAACG [G17C C31U A37U G41A G48A],≤ 0.5
